ChEMBL document CHEMBL4422663, “Suppression of Tumor Growth and Metastases by Targeted Intervention in Urokinase Activity with Cyclic Peptides” (J Med Chem, 2019)
Active and inactive are the calls of the source. The calls are words filed in the database; no cut-off is given here. Positions of bridges follow the written chain, without caps; N, C: chain ends. Residues, ends and D or L forms follow the SMILES beside them.

Assays:
CT26 [1] = experiment: Antimetastatic activity against GFP-fused mouse CT26 cells allografted in Balb/c mouse assessed as reduction in tumor nodule numbers at 1.13 mg/kg, ip administered daily for 15 days by fluorescence-based assay; format: functional, organism-based
How it was run: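 Male Balb/c mice received 10^6 GFP-CT-26 cells iv and daily ip dosing on Days 1–15. On Day 16, pleural-surface tumor nodules per lung were counted after soaking in formaldehyde.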

[2] = target: T1, Urokinase-type plasminogen activator (Mus musculus, UniProt P06869); experiment: Inhibition of mouse uPA serine protease domain preincubated for 15 mins followed by chromogenic substrate addition
CT26 [3] = experiment: Antimetastatic activity against GFP-fused mouse CT26 cells allografted in Balb/c mouse assessed as reduction genomic DNA of metastatic cells at 1.13 mg/kg, ip administered daily for 15 days by qPCR analysis; format: functional, organism-based
How it was run: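 Lung-metastasis model: male Balb/c (~20 g, 6/group) given 10^6 GFP-CT-26 cells iv, then daily ip dosing from Day 1 to 15, killed on Day 16. Total DNA (200 ng) from homogenized lungs went to SYBR Green qPCR (287 bp amplicon, 45 cycles). The standard curve used CT-26 genomic DNA spiked into normal lung DNA at 0.135–100%.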

[4] = target: Urokinase-type plasminogen activator (Mus musculus) (UniProt P06869); experiment: Potency index, ratio of Ki for LD1 to Ki for test compound for inhibition of mouse uPA preincubated for 15 mins followed by chromogenic substrate addition
Plasminogen [5] = target: Plasminogen (Homo sapiens, UniProt P00747); experiment: Inhibition of human plasmin preincubated for 15 mins followed by chromogenic substrate addition
[6] = target: Tissue-type plasminogen activator (Mus musculus, UniProt P11214); experiment: Inhibition of mouse tissue-type plasminogen activator preincubated for 15 mins followed by chromogenic substrate addition
CT26 [7] = experiment: Cytotoxicity against mouse CT26 cells at 100 uM; format: cell-based; conditions: ct26, 100 µM
[8] = target: T1, Urokinase-type plasminogen activator; experiment: Inhibition of uPA in presence of 75% mouse […] measured at 2 hrs
How it was run: (§1)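 Peptide was preincubated in 75% murine plasma for 0–24 h (sampled at 0, 2, 8 and 24 h). Residual uPA-inhibitory activity was then measured and expressed as IC50.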

Plasminogen [9] = target: Plasminogen (Mus musculus, UniProt P20918); experiment: Inhibition of mouse plasmin preincubated for 15 mins followed by chromogenic substrate addition
CT26 [10] = experiment: Anti-tumor activity against […] mouse CT26 cells allografted in Balb/c mouse assessed as tumor growth inhibition at 1.13 mg/kg, ip administered daily for 15 days and measured on day 16 […]; format: functional; conditions: read-out: TGI
How it was run: (§2)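 CT-26 cells implanted subcutaneously in right flank of Balb/c mice; once tumors reached about 150~200 mm3, daily intraperitoneal dosing with peptide or saline for 15 days. Mice sacrificed on Day 16; tumors resected and weighed; tumor growth reduction relative to saline group.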

[11] = target: Urokinase-type plasminogen activator (Homo sapiens, UniProt P00749); experiment: Inhibition of human uPA preincubated for 15 mins followed by chromogenic substrate addition
CT26 [12] = experiment: Antimetastatic activity against GFP-fused mouse CT26 cells allografted in Balb/c mouse assessed as reduction in tumor nodule numbers at 11.3 mg/kg, ip administered daily for 15 days by fluorescence-based assay; format: functional; conditions: 360 h
How it was run: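 Lung metastasis model: male Balb/c mice (~20 g, 6/group) given 10^6 GFP-CT-26 cells i.v. with peptide or saline, daily i.p. dosing Day 1–15, sacrificed Day 16. Surface tumor nodules on pleural surfaces counted per lung after soaking in formaldehyde.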

CT26 [13] = experiment: Anti-tumor activity against GFP expressing mouse CT26 cells allografted in Balb/c mouse assessed as tumor growth inhibition at 11.3 mg/kg, ip administered daily for 15 days and measured on day 16 […]; format: functional; conditions: read-out: TGI; how it was run: as §2
[14] = target: T1, Urokinase-type plasminogen activator; experiment: Inhibition of uPA in presence of 75% mouse […] measured at 8 hrs; how it was run: as §1
Prothrombin [15] = target: Prothrombin (Mus musculus, UniProt P19221); experiment: Inhibition of mouse thrombin preincubated for 15 mins followed by chromogenic substrate addition
CT26 [16] = experiment: Antimetastatic activity against mouse CT26 cells allografted in Balb/c mouse assessed as prolongation of mouse survival time at 11.3 mg/kg, ip administered daily for 15 days; format: functional, organism-based
Prothrombin [17] = target: Prothrombin (Homo sapiens, UniProt P00734); experiment: Inhibition of human thrombin preincubated for 15 mins followed by chromogenic substrate addition
[18] = target: T1, Urokinase-type plasminogen activator; experiment: Binding affinity to mouse uPA by SPR assay
Plasma kallikrein [19] = target: Plasma kallikrein (Mus musculus, UniProt P26262); experiment: Inhibition of mouse plasma kallikrein preincubated for 15 mins followed by chromogenic substrate addition
[20] = target: T1, Urokinase-type plasminogen activator; experiment: Inhibition of mouse uPA preincubated for 15 mins followed by chromogenic substrate addition
Plasma kallikrein [21] = target: Plasma kallikrein (Homo sapiens, UniProt P03952); experiment: Inhibition of human plasma kallikrein preincubated for 15 mins followed by chromogenic substrate addition
[22] = target: T1, Urokinase-type plasminogen activator; experiment: Inhibition of uPA in presence of 75% mouse […] measured immediately; how it was run: as §1
[23] = target: Urokinase-type plasminogen activator (Mus musculus) (UniProt P06869); experiment: Inhibition of the intrinsic peri-cellular uPA in mouse CT26 cells assessed as reduction in cell invasion at 33 to 100 uM by Transwell invasion assay relative to control
CT26 [24] = experiment: Antimetastatic activity against GFP-fused mouse CT26 cells allografted in Balb/c mouse assessed as reduction in relative fluorescence at 11.3 mg/kg, ip administered daily for 15 days by fluorescence-based assay; format: functional; conditions: 360 h
How it was run: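 Lung metastasis model: male Balb/c mice (~20 g, 6/group) given 10^6 GFP-CT-26 cells i.v. with peptide or saline, daily i.p. dosing Day 1–15, sacrificed Day 16. Resected lungs imaged for GFP with 488 nm excitation, emission 520; signal collected over 20×20 mm2 per lung; non-implanted normal group used for background subtraction.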

[25] = Stability in 75% mouse plasma assessed as protease-mediated compound degradation measured 24 hrs post dose; format: ADME, cell-free; how it was run: as §1
[26] = target: T1, Urokinase-type plasminogen activator; experiment: Inhibition of uPA in presence of 75% mouse […] measured at 24 hrs; how it was run: as §1
CT26 [27] = experiment: Antimetastatic activity against mouse CT26 cells allografted in Balb/c mouse at 11.3 mg/kg, ip administered daily for 15 days by hematoxylin and eosin staining -based assay; format: functional, organism-based
How it was run: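 Lungs from male Balb/c given 10^6 GFP-CT-26 cells iv, with daily ip dosing on Days 1–15, were harvested on Day 16. Formalin-fixed, paraffin-embedded sections were stained with H&E for histology, with non-implanted lungs as comparison.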

[28] = target: Vitamin K-dependent protein C (Homo sapiens, UniProt P04070); experiment: Inhibition of human activated protein C preincubated for 15 mins followed by chromogenic substrate addition
CT26 [29] = experiment: Antimetastatic activity against GFP-fused mouse CT26 cells allografted in Balb/c mouse assessed as reduction in hyperplastic weights at 11.3 mg/kg, ip administered daily for 15 days by fluorescence-based assay; format: functional; conditions: 360 h
How it was run: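 Lung metastasis model: male Balb/c mice (~20 g, 6/group) given 10^6 GFP-CT-26 cells i.v. with peptide or saline, then daily i.p. dosing Day 1–15. Lungs resected and weighed immediately at sacrifice on Day 16; hyperplastic weight = lung weight minus weight of lungs from non-implanted normal mice.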

T1 sequence (P06869 21-178 limits assumed): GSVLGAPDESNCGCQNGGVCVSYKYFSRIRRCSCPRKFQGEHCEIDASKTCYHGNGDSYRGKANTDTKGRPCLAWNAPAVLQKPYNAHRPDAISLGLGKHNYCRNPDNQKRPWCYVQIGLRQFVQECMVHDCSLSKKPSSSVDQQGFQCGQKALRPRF
T1 sequence (P06869 180-433 limits assumed): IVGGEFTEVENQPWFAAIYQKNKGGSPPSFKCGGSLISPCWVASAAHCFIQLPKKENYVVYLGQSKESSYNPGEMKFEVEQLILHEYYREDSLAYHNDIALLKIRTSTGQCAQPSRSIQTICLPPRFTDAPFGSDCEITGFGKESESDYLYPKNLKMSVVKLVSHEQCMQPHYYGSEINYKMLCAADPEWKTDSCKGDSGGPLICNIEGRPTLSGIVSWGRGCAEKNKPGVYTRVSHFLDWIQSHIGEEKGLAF
Chain of Urokinase-type plasminogen activator (Mus musculus) (P06869 21-178 limits assumed): as the sequence (P06869 21-178 limits assumed) above
Chain of Urokinase-type plasminogen activator (Mus musculus) (P06869 180-433 limits assumed): as the sequence (P06869 180-433 limits assumed) above
Chain of Plasma kallikrein (Mus musculus, UniProt P26262) (P26262 20-390 limits assumed): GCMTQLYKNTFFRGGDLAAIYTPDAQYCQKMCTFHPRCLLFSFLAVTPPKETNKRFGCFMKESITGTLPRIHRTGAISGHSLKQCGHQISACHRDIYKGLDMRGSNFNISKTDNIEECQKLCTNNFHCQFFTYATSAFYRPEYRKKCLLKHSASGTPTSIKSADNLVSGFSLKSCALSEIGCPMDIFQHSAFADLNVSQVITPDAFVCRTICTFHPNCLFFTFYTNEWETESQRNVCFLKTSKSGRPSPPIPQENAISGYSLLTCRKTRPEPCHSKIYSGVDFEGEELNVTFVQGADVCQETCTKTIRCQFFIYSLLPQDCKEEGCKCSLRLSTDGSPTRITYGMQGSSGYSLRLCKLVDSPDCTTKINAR
Chain of Plasma kallikrein (Mus musculus, UniProt P26262) (P26262 391-638 limits assumed): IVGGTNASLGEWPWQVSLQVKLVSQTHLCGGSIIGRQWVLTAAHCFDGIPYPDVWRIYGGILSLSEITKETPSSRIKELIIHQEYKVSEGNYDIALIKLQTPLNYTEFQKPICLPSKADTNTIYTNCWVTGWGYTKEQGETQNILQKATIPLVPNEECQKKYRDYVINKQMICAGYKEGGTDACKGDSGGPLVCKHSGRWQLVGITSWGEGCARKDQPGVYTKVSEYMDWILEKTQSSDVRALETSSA
Chain of Plasminogen (Homo sapiens, UniProt P00747) (P00747 97-580 limits assumed): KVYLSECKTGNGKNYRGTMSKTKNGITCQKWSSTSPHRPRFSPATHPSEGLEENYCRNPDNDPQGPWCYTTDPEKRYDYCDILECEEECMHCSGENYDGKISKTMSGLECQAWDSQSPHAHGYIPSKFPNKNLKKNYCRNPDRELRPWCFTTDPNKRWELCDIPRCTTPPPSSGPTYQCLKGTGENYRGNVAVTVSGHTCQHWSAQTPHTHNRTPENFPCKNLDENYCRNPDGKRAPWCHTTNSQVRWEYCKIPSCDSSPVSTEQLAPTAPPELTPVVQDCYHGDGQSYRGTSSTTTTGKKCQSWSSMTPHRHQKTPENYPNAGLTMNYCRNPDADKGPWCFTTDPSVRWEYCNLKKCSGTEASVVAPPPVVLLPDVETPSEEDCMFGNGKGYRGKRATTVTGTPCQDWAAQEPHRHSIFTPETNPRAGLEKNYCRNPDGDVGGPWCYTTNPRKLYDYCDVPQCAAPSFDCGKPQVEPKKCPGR
Chain of Plasminogen (Homo sapiens, UniProt P00747) (P00747 581-810 limits assumed): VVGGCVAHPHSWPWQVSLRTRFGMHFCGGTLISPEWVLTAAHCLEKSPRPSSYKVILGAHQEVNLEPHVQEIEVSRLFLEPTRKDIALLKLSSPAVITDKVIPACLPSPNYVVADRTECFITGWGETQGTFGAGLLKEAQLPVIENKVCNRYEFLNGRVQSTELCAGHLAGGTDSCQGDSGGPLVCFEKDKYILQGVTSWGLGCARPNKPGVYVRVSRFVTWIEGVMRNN
Chain of Plasminogen (Mus musculus, UniProt P20918) (P20918 98-581 limits assumed): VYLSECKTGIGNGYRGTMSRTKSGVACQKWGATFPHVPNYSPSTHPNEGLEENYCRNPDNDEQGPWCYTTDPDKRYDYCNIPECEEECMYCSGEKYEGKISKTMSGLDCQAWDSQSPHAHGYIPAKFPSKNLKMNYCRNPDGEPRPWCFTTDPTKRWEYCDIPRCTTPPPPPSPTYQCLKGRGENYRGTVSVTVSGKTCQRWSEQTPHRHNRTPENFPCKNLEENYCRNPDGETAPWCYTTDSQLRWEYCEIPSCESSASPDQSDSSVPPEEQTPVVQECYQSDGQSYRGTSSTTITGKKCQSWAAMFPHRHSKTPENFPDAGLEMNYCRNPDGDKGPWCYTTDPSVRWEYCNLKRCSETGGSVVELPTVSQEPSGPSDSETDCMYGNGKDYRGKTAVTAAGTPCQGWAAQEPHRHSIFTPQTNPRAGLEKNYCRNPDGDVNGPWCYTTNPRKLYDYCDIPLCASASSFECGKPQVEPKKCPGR
Chain of Plasminogen (Mus musculus, UniProt P20918) (P20918 582-812 limits assumed): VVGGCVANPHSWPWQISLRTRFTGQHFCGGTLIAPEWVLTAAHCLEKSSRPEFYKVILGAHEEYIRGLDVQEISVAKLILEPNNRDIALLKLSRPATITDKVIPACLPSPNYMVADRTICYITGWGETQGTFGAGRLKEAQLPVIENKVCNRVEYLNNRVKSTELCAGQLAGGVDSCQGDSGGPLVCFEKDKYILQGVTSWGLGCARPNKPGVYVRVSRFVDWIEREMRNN
Chain of Tissue-type plasminogen activator (P11214 whole entry): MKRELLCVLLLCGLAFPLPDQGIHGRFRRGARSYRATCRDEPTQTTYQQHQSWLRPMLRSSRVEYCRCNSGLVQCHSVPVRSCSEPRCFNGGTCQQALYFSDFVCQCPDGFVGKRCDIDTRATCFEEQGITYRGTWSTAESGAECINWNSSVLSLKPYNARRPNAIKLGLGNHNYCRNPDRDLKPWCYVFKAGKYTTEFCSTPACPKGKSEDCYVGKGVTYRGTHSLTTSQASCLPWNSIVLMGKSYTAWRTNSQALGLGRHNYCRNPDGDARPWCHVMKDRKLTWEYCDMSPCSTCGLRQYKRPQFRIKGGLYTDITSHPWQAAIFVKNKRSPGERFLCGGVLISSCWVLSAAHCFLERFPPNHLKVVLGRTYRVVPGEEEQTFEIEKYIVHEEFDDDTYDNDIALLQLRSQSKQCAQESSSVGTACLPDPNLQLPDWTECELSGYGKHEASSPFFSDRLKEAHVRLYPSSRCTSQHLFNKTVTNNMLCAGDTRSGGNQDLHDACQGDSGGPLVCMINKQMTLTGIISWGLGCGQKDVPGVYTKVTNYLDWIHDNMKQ
Chain of Vitamin K-dependent protein C (P04070 43-197 limits assumed): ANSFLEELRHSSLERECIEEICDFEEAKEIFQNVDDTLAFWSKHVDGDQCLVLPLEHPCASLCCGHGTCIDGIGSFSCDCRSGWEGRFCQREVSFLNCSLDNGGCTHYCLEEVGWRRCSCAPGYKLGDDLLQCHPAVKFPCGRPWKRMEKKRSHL
Chain of Vitamin K-dependent protein C (P04070 212-461 limits assumed): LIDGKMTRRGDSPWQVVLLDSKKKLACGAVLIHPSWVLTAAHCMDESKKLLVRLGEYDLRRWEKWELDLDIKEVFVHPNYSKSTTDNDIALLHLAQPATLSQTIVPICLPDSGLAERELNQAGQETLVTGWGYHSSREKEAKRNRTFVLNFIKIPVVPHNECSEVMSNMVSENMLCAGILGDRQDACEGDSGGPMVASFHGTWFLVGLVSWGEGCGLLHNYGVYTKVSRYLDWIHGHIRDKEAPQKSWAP
Chain of Plasma kallikrein (Homo sapiens, UniProt P03952) (P03952 20-390 limits assumed): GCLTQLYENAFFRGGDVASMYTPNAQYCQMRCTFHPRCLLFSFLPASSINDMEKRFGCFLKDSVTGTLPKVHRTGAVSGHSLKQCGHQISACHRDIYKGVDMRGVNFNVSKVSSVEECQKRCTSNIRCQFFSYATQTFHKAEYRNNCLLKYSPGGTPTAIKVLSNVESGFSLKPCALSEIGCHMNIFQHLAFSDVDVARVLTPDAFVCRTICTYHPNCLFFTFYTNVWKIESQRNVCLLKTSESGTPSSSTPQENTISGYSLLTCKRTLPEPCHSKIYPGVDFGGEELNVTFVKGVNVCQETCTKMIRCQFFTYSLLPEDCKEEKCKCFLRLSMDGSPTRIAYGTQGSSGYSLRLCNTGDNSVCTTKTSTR
Chain of Plasma kallikrein (Homo sapiens, UniProt P03952) (P03952 391-638 limits assumed): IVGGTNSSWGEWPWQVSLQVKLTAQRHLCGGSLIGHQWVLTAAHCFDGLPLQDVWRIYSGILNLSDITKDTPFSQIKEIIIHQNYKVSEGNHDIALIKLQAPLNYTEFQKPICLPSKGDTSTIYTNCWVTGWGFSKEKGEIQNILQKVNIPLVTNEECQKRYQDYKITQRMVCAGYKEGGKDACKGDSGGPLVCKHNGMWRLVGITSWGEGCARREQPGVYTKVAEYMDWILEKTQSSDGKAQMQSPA

CC[C@H](C)[C@@H]1NC(=O)[C@H](Cc2ccc(O)cc2)NC(=O)[C@H](CCCNC(=N)N)NC(=O)[C@H](CO)NC(=O)[C@H](Cc2ccc(O)cc2)NC(=O)[C@H](C)NC(=O)[C@@H]2CCCN2C(=O)[C@@H](N)CSSC[C@@H](C(=O)O)NC(=O)CNC1=O (H-CPAYSRYIGC-OH; disulfide 1-10)
Activity (CT26 [1]): inactive
Ki [2]: 0.0153 µM
Activity (CT26 [3]): inactive
Ratio Ki [4]: 81
Ki (Plasminogen [5]): > 25 µM
Ki [6]: > 25 µM
Activity (CT26 [7]): Non-Toxic
IC50 [8]: 0.0119 µM
Ki (Plasminogen [9]): > 25 µM
inhibition in vivo at 1.13 mg/kg (CT26 [10]): 36.1%
Ki [11]: 0.34 µM
inhibition in vivo at 11.3 mg/kg (CT26 [12]): 46.5%
inhibition in vivo at 11.3 mg/kg (CT26 [13]): 56.8%
IC50 [14]: 0.0113 µM
Ki (Prothrombin [15]): > 25 µM
Activity (CT26 [16]): inactive
Ki (Prothrombin [17]): > 25 µM
Kd [18]: 0.0024 µM
Ki (Plasma kallikrein [19]): > 25 µM
Ki [20]: 0.0068 µM
Ki (Plasma kallikrein [21]): > 25 µM
IC50 [22]: 0.0101 µM
inhibition [23]: 70 to 80%
inhibition in vivo at 11.3 mg/kg (CT26 [24]): 50%
Stability [25]: Unstable
IC50 [26]: 0.0707 µM
Activity (CT26 [27]): Active
Ki [28]: > 25 µM
inhibition in vivo at 11.3 mg/kg (CT26 [29]): 51.7%
